For data set [1], the system named is TMD8. Description: Antiproliferative activity against human TMD8 cells xenografted in CB17 SCID nude mouse assessed as decrease in Ki-67 expression at 15 mg/kg, […] by […] immunohistochemical analysis. The class given is functional, organism-based. (In general: A xenograft is tissue or cells of one species grown in another, often human tumour cells in immunodeficient mice.)

The subject of data set [2] is Mus musculus. The experiment in a line: Toxicity in CB17 SCID nude mouse xenografted with human TMD8 cells assessed as change in body weight at 5 mg/kg, po qd administered for 13 consecutive days measured during compound dosing. The class given is organism-based. The following applies: in vivo. A digest of the protocol: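 Female CB-17 SCID mice, 4-5 weeks old, were inoculated subcutaneously in the right axilla with about 2×10^6 TMD8 cells. At ~100-200 mm³ they were randomized (n = 6/group) and dosed orally once daily: vehicle for 13 days, 5 mg/kg/day for 13 days, 15 mg/kg/day for 17 days.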

Data set [3] has as its target Receptor tyrosine-protein kinase erbB-2 (Homo sapiens, UniProt P04626). The experiment in a line: Inhibition of recombinant human ErbB2 using Poly(Glu, Tyr) 4:1 as substrate after 1 hr by ELISA. Summed up: (§1)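 Kinase activity was measured by ELISA on wells precoated with 20 µg/mL poly(Glu,Tyr) 4:1. Enzyme was incubated with compound in 50 mM HEPES pH 7.4, 20 mM MgCl2, 0.1 mM MnCl2, 0.2 mM Na3VO4, 1 mM DTT with 5 µM ATP at 37 °C for 1 h. Phosphotyrosine was detected with PY99 antibody, HRP secondary and OPD, read at A492. IC50 is the mean of duplicates.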
(In an ELISA, binding on a coated surface is turned into a signal by an enzyme label.)

Data set [4] has as its target Proto-oncogene tyrosine-protein kinase receptor Ret (Homo sapiens, UniProt P07949). Description: Inhibition of recombinant human RET using Poly(Glu, Tyr) 4:1 as substrate after 1 hr by ELISA.
A short description of data set [5]: Drug metabolism in mouse liver microsomes assessed as (S)-N-(4-amino-5-(4-(4-hydroxyphenoxy)phenyl)-6-methylene-7,8-dihydro-6H-pyrimido[5,4-b]pyrrolizin-7-yl)acrylamide formation after 3 hrs. The class given is ADME, microsome. In general terms: Liver microsomes are vesicles of endoplasmic reticulum, rich in cytochrome P450 enzymes.
The next data set deals with Ephrin type-A receptor 2 (Homo sapiens, UniProt P29317). The experiment in a line: Inhibition of recombinant human EPHA2 using Poly(Glu, Tyr) 4:1 as substrate after 1 hr by ELISA.
Chain of Ephrin type-A receptor 2 (P29317 whole entry): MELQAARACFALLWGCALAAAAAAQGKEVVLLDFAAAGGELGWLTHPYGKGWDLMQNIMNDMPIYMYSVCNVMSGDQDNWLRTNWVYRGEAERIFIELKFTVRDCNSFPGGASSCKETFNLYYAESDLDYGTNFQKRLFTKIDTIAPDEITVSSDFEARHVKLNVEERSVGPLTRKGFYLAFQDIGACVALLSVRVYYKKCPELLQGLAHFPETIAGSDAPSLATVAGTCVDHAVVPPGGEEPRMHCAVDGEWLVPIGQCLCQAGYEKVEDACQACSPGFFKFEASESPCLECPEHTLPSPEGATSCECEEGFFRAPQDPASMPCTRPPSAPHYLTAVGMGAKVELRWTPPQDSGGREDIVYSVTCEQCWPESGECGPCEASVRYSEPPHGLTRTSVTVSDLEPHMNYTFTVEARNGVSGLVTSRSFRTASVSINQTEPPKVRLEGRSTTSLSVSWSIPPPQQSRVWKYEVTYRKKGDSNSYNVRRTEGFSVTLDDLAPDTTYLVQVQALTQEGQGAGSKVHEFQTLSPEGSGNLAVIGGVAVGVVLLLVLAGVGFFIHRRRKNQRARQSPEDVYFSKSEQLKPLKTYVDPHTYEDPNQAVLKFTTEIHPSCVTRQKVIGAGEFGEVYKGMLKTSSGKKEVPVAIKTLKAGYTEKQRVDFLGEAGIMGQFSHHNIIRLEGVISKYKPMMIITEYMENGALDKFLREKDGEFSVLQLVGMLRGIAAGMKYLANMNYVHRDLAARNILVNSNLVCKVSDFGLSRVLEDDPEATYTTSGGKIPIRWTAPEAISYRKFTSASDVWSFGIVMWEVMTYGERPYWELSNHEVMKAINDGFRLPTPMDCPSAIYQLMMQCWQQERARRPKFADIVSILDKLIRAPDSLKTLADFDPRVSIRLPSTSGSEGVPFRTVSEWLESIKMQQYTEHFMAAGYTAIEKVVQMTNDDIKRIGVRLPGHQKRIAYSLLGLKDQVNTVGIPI
In the next data set the test system is Ramos. The experiment in a line: Antiproliferative activity against human Ramos cells after 72 hrs by MTT assay. The class given is functional, cell-based. Summed up: (§2)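 Cells grown in RPMI-1640 with FBS at 37 °C, 5% CO2. Seeded and grown 2 h, then treated with various concentrations in PBS solution, each in triplicate, and cultured a further 72 h. Viability read by MTT. IC50 from the Logit method, given as mean ± SD of three independent determinations.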

The target of data set [6] is T1, Tyrosine-protein kinase TXK (Homo sapiens, UniProt P42681).
T1 sequence (P42681 whole entry): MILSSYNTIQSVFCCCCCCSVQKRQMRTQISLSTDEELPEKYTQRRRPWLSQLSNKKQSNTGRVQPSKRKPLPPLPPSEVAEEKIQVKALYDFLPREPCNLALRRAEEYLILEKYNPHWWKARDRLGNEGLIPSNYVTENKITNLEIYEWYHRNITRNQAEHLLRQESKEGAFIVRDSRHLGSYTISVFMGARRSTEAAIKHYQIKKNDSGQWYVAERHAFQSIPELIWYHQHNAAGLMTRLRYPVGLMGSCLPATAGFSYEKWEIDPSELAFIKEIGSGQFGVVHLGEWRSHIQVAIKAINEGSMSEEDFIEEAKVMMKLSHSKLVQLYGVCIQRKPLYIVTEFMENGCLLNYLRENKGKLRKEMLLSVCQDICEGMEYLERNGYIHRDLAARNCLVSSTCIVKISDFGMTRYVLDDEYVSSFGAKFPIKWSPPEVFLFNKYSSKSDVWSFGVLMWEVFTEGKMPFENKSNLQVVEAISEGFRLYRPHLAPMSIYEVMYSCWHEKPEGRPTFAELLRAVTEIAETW
Description: Inhibition of recombinant human TXK using Poly(Glu, Tyr) 4:1 as substrate after 1 hr by ELISA. Summed up:
as §1

In data set [7] the test system is TMD8. The experiment in a line: Induction of apoptosis in human TMD8 cells assessed as early apoptotic cells at 10 nM after 72 hrs by Annexin-FITC/propidium iodide staining-based flow cytometric method (reference value: 7.98%). The data set is classed as functional.
In data set [8] the test system is TMD8. Description: Cell cycle arrest in human TMD8 cells assessed as accumulation at S phase at 100 nM after 48 hrs by propidium iodide staining-based flow cytometric method (reference value: 34.15%). The data set is classed as functional.
Data set [9] deals with TMD8. The experiment in a line: Antiproliferative activity against human TMD8 cells after 72 hrs by MTT assay. The data set is classed as functional, cell-based. Conditions: TMD8, 72 h. A digest of the protocol: as §2
A short description of data set [10]: Drug metabolism in human liver microsomes assessed as (S,E)-N-(4-amino-6-methylene-5-(4-phenoxyphenyl)-7,8-dihydro-6H-pyrimido[5,4-b]pyrrolizin-7-yl)-3-hydroxyacrylamide formation after 3 hrs. The data set is classed as ADME, microsome.
Data set [11] concerns the target Receptor tyrosine-protein kinase erbB-4 (Homo sapiens, UniProt Q15303). The experiment in a line: Inhibition of recombinant human ErbB4 using Poly(Glu, Tyr) 4:1 as substrate after 1 hr by ELISA. A digest of the protocol:
as §1

Data set [12] has as its system Mus musculus. Description: Toxicity in CB17 SCID nude mouse xenografted with human TMD8 cells assessed as change in body weight at 15 mg/kg, po qd administered for 13 consecutive days measured during compound dosing up to day 17 post dose. The data set is classed as organism-based. Conditions: in vivo.
The test system of data set [13] is TMD8. The experiment in a line: Cell cycle arrest in human TMD8 cells assessed as accumulation at G2 phase at 1 nM after 48 hrs by propidium iodide staining-based flow cytometric method (reference value: 14.53%). The data set is classed as functional.
Data set [14] in a line: Drug metabolism in mouse liver microsomes assessed as (S)-4-(4-(4,7-diamino-6-methylene-7,8-dihydro-6H-pyrimido[5,4-b]pyrrolizin-5-yl)phenoxy)phenol formation after 3 hrs. The data set is classed as ADME, microsome.
In data set [15] the test system is Rattus norvegicus. The experiment in a line: Oral bioavailability in rat at 3 mg/kg. The data set is classed as ADME, organism-based. Conditions: in vivo. A digest of the protocol:
(§3)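 Rats were given compound at 1 mg/kg iv or 3 mg/kg po. Vehicle was DMSO, Tween 80 and normal saline. Values are the average of three determinations.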

Data set [16] can be described thus: Tmax in rat at 3 mg/kg, po. The data set is classed as ADME, organism-based. Conditions: in vivo. A digest of the protocol:
as §3

In data set [17] the target is Platelet-derived growth factor receptor beta (Homo sapiens, UniProt P09619). The experiment in a line: Inhibition of recombinant human PDGFR-beta using Poly(Glu, Tyr) 4:1 as substrate after 1 hr by ELISA.
Data set [18] has as its system TMD8. The experiment in a line: Cell cycle arrest in human TMD8 cells assessed as accumulation at G1 phase at 10 nM after 48 hrs by propidium iodide staining-based flow cytometric method (reference value: 51.33%). The class given is functional.
The test system of data set [19] is Rattus norvegicus. The experiment in a line: Volume of distribution at steady state in rat at 1 mg/kg, iv. The data set is classed as ADME, organism-based. Conditions: in vivo. Summed up: as §3
Data set [20] in a line: Drug metabolism in rat liver microsomes assessed as (S)-4-(4-(4,7-diamino-6-methylene-7,8-dihydro-6H-pyrimido[5,4-b]pyrrolizin-5-yl)phenoxy)phenol formation after 3 hrs. The class given is ADME, microsome.

The structures appear in SMILES notation. Calls of active or inactive are those of the source. No cut-off for these calls is given here.

Chain of Receptor tyrosine-protein kinase erbB-2 (P04626 whole entry): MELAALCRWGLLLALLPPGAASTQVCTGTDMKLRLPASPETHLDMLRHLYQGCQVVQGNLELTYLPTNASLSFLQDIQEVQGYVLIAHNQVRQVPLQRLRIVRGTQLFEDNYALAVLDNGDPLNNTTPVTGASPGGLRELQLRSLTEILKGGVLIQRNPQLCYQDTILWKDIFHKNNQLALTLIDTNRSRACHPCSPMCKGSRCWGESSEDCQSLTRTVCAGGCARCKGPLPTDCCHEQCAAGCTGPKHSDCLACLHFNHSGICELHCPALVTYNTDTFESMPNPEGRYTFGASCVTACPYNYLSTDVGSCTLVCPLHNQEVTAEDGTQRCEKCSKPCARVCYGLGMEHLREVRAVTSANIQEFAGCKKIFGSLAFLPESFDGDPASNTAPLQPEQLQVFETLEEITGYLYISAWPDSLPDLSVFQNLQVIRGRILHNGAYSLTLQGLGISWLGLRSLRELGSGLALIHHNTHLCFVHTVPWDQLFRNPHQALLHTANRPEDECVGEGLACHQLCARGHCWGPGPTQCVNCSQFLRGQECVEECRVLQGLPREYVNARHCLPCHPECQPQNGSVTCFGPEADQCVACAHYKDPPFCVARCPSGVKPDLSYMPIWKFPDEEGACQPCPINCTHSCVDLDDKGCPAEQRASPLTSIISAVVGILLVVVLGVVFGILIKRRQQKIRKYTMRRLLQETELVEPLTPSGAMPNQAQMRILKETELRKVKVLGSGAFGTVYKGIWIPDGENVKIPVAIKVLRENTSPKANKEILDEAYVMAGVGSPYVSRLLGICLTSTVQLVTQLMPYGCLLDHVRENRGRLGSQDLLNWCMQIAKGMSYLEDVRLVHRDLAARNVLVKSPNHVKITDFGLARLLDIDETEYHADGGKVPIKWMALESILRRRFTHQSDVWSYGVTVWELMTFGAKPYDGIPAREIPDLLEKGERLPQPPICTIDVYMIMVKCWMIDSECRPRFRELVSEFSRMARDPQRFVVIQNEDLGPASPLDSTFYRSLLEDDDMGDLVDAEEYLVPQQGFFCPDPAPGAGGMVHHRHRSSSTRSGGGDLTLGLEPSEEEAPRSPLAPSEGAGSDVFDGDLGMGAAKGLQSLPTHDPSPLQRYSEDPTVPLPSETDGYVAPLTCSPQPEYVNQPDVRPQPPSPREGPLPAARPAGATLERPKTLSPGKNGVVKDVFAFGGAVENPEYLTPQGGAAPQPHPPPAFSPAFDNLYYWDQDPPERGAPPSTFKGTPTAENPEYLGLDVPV
Chain of Proto-oncogene tyrosine-protein kinase receptor Ret (P07949 whole entry): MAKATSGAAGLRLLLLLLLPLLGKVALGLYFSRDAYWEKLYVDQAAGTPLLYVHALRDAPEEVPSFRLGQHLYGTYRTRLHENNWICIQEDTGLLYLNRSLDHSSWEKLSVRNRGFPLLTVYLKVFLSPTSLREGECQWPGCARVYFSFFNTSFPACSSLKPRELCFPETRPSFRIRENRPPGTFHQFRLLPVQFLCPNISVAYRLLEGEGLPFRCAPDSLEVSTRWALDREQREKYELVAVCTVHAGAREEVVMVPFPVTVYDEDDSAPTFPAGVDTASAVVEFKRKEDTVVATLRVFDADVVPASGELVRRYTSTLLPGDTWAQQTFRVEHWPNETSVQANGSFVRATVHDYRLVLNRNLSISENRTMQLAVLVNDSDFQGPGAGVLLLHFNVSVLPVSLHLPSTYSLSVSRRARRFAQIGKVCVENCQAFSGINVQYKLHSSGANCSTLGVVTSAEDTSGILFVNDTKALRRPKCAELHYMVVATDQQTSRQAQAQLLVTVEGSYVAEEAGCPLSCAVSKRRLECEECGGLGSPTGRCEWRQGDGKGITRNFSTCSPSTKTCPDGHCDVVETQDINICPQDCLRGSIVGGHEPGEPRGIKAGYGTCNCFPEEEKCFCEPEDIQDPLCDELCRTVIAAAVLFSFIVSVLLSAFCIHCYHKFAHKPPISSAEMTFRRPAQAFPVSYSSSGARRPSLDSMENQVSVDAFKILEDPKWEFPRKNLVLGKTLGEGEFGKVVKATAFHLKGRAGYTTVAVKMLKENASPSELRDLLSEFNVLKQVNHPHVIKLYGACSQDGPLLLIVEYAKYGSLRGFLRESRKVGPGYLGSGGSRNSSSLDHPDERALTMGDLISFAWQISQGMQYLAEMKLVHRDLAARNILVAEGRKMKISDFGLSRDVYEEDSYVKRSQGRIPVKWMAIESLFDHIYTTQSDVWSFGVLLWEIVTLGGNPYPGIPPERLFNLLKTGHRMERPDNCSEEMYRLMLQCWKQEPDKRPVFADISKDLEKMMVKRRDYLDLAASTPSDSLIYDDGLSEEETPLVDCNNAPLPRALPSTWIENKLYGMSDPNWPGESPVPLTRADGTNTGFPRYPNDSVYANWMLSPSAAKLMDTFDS
Chain of Receptor tyrosine-protein kinase erbB-4 (Q15303 whole entry): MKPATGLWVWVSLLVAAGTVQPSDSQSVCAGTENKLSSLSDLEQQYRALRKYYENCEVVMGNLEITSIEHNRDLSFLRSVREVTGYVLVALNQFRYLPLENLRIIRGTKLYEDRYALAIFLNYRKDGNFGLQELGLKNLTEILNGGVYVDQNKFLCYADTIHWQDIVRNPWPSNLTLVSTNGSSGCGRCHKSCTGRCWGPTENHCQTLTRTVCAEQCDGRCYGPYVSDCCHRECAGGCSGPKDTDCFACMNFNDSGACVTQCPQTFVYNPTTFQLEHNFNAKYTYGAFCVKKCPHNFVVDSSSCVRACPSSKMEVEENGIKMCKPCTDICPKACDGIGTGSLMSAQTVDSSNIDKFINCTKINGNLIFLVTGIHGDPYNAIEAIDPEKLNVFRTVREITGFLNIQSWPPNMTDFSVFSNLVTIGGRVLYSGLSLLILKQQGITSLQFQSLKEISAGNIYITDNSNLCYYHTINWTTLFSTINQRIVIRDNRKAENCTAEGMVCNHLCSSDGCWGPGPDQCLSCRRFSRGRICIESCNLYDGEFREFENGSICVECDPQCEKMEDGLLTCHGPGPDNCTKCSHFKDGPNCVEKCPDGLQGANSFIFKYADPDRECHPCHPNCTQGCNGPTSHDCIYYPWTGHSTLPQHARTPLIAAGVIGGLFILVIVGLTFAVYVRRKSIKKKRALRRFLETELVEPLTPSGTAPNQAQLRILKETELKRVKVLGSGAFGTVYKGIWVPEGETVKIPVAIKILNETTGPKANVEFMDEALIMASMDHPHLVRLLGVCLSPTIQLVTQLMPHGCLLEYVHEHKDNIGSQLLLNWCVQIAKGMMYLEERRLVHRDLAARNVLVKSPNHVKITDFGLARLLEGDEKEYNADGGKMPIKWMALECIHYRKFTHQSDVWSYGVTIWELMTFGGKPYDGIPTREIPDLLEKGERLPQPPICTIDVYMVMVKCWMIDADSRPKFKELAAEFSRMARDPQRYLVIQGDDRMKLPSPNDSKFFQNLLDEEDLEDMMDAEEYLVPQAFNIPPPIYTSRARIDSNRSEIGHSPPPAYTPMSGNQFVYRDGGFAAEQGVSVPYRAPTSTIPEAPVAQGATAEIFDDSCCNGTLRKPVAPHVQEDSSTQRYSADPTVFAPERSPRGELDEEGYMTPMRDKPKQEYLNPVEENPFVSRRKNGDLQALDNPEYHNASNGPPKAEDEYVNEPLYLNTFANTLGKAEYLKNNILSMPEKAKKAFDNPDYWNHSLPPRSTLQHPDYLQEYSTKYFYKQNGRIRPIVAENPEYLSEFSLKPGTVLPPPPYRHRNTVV

`C=CC(=O)N[C@@H]1Cn2c(c(-c3ccc(Oc4ccccc4)cc3)c3c(N)ncnc32)C1=C`: in the data set with TMD8 [1], the outcome was Active. The Activity entry in the data set with Mus musculus [2] is recorded as “Non-Toxic”; in the data set on TMD8 [7], 27.6%; in the data set on TMD8 [8], 12.79%; in the data set on Mus musculus [12], “Non-Toxic”; in the data set on TMD8 [13] it was 17.32%; in the data set with TMD8 [18], 76.32%. Moreover, the IC50 (as a rule, the concentration that gives 50% inhibition) in data set [3] is 23.2 nM; in data set [4], 20.3 nM; on Ephrin type-A receptor 2, more than 1000 nM; in the data set on Ramos, 5030 nM; in [6] it was 2.5 nM; in the data set with TMD8 [9] it was 16 nM. Besides, the results for the IC50 in [11] and in [17] were 0.6 nM and 215 nM, respectively. Also, the Drug metabolism entry in data set [5], in data set [10], in data set [14] and in [20] was “Metabolite_Detected” throughout. This molecule also showed a F in the data set on Rattus norvegicus [15] of 18.3%. The Tmax (usually the time at which the peak concentration occurs) in data set [16] was 15 min. Moreover, the Vdss – broadly, the apparent volume that relates the amount in the body to the concentration in plasma or blood – in the data set with Rattus norvegicus [19] turned out to be 1.3 L/kg.
